In assay [1] the target is T1, Human immunodeficiency virus type 1 integrase (Human immunodeficiency virus 1, UniProt Q7ZJM1). The experiment in a line: Inhibition of HIV1 integrase strand transfer activity expressed in Escherichia coli by PAGE. The essentials:
(§1)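 Recombinant IN expressed in E. coli and purified with 10% glycerol in all buffers. 10 μL reactions held 400 nM IN, 20 nM 5'-end [³²P]-labeled oligonucleotide substrate and inhibitor at various concentrations, with 10% DMSO controls. Buffer was 50 mM MOPS pH 7.2 with 7.5 mM MgCl₂ (final), 30 min at 37 °C. Stopped with EDTA/formamide loading dye.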

The target of assay [2] is T1, Human immunodeficiency virus type 1 integrase. Nature of the assay: Inhibition of HIV1 integrase 3'-processing activity expressed in Escherichia coli by PAGE. The essentials: as §1

Bounds are passed on as bounds.

T1 sequence (Q7ZJM1 whole entry): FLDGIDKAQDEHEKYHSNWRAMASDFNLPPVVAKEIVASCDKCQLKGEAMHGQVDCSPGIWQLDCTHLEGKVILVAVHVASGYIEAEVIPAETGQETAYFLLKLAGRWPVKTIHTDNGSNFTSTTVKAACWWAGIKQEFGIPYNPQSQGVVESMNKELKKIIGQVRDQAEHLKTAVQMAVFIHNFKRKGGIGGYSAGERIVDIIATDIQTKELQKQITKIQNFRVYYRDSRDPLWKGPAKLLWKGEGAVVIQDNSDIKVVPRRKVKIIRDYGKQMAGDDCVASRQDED

For orientation: IC50 means the concentration at which inhibition is half-maximal. Low values mean greater potency in that assay, high ones weaker potency in that assay. Compound `O=C1c2ccc(O)c(O)c2C(=O)N1Cc1ccccc1` showed an IC50 in assay [1] of 0.39 µM.

On to `C[C@H](C1CCCc2ccccc21)N1Cc2ccc(O)c(O)c2C1=O` (stereo partly specified), for which the figures for the half-maximal inhibitory concentration (IC50) in assay [2] and in assay [1] were more than 333 µM and 121 µM, respectively.

With `O=C1c2ccc(O)c(O)c2C(=O)N1[C@H]1CCc2ccccc21`, the results for the IC50 in assay [2] and in assay [1] were 128 µM and 1.8 µM, respectively.

Regarding `C[C@@H](c1cccc2ccccc12)N1Cc2ccc(O)c(O)c2C1=O`, the half-maximal inhibitory concentration (IC50) in assay [2] was more than 111 µM; in assay [1], 4 µM.

With `O=C1c2ccc(O)c(O)c2C(=O)N1CCc1ccccc1`, the results for the IC50 in assay [2] and in assay [1] were 157 µM and 6.8 µM, respectively.

Regarding `C[C@H](C1CCc2ccccc21)N1Cc2ccc(O)c(O)c2C1=O` (stereo partly specified), the figures for the concentration for half-maximal inhibition (IC50) in assay [2] and in assay [1] were more than 333 µM and 99 µM, respectively.

Consider `C[C@H](c1ccccc1)N1Cc2ccc(O)c(O)c2C1=O`, for which the IC50 in assay [2] is more than 333 µM; in assay [1] it was 100 µM.

Regarding `O=C1c2c(ccc(O)c2O)CN1Cc1ccc2ccccc2c1`, the IC50 in assay [2] amounted to 24 µM; in assay [1] it was 0.8 µM.

For `C[C@@H](c1ccccc1)N1Cc2ccc(O)c(O)c2C1=O`, the results for the concentration for half-maximal inhibition (IC50) in assay [2] and in assay [1] were more than 333 µM and 45 µM, respectively.

Take `O=C1c2ccc(O)c(O)c2C(=O)N1C1Cc2ccccc2C1`: the 50% inhibitory concentration (IC50) in assay [2] came out at 37 µM; in assay [1], 4 µM.

For `O=C1c2ccc(O)c(O)c2C(=O)N1[C@H]1CCCc2ccccc21`, the half-maximal inhibitory concentration (IC50) amounted to 111 µM in assay [2] and 10 µM in assay [1].

For `C[C@@H](c1ccc2ccccc2c1)N1Cc2ccc(O)c(O)c2C1=O`, the IC50 in assay [2] is more than 111 µM; in assay [1], 4.6 µM.

For `O=C1c2ccc(O)c(O)c2C(=O)N1Cc1cccc2ccccc12`, the concentration for half-maximal inhibition (IC50) in assay [2] was found to be 150 µM; in assay [1] it was 0.72 µM.

On to `O=C1c2ccc(O)c(O)c2C(=O)N1Cc1ccc2ccccc2c1`, for which the values for the IC50 in assay [2] and in assay [1] were 18 µM and 0.96 µM, respectively.

As for `C[C@H](c1cccc2ccccc12)N1Cc2ccc(O)c(O)c2C1=O`, the values for the IC50 in assay [2] and in assay [1] were more than 111 µM and 48.3 µM, respectively.

On to `O=C1c2ccc(O)c(O)c2C(=O)N1[C@@H]1CCCc2ccccc21`, for which the concentration for half-maximal inhibition (IC50) is more than 333 µM in assay [2] and 81 µM in assay [1].

With `C[C@H](c1ccc2ccccc2c1)N1Cc2ccc(O)c(O)c2C1=O`, the IC50 is more than 111 µM in assay [2] and 24 µM in assay [1].

With `O=C1c2ccc(O)c(O)c2C(=O)N1[C@@H]1CCc2ccccc21`, the IC50 in assay [2] stood at 290 µM; in assay [1], 12 µM.

On to `C[C@@H](C1CCc2ccccc21)N1Cc2ccc(O)c(O)c2C1=O` (stereo partly specified), for which the 50% inhibitory concentration (IC50) in assay [2] is more than 333 µM; in assay [1], 6 µM.

For the compound `C[C@@H](C1CCCc2ccccc21)N1Cc2ccc(O)c(O)c2C1=O` (stereo partly specified), the concentration for half-maximal inhibition (IC50) in assay [2] was more than 333 µM; in assay [1], 9 µM.

For `O=C1c2c(ccc(O)c2O)CN1C1Cc2ccccc2C1`, the IC50 is more than 333 µM in assay [2] and 23 µM in assay [1].

These data come from ChEMBL document CHEMBL1155254, “Diketoacid-genre HIV-1 integrase inhibitors containing enantiomeric arylamide functionality” (Bioorg Med Chem, 2009).
